In ChEMBL document CHEMBL1124703, “Analogues of carbamyl aspartate as inhibitors of dihydroorotase: preparation of boronic acid transition-state analogues and a zinc chelator carbamylhomocysteine” (J Med Chem, 1990):

How the values were obtained:
[1] = biological target: Multifunctional protein CAD (Homo sapiens, UniProt P27708); test: Inhibitory activity against Dihydroorotase (DHO) at pH 6.0; set-up: species or system Cricetulus griseus
L1210 [2] = test: Uptake in L1210 cells at a concentration of 210 uM after 24 hr; conditions: Mus musculus, L1210, 24 h
L1210 [3] = test: Inhibitory activity against murine L1210 cell growth at a concentration of 250 uM after 8 hr; format: functional, Mus musculus
L1210 [4] = test: Inhibitory activity against murine L1210 cell growth at a concentration of 250 uM after 24 hr; format: functional, Mus musculus
Outline: (§1)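 Murine L1210 cells kept in DMEM with 10% FCS and L-glutamine and harvested in log phase. About 1×10^5 cells/mL held 24 h in depleted medium before drug or DMSO vehicle was added. Trypan blue-excluding cells counted by hemacytometer at 0, 24 and 48 h. Three flasks per concentration and six controls; reported as % survival versus control.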

L1210 [5] = test: Inhibitory activity against murine L1210 cell growth at a concentration of 250 uM after 0h; format: functional, Mus musculus; outline: as §1
L1210 [6] = test: Inhibitory activity against murine L1210 cell growth at a concentration of 100 uM after 24 hr; format: functional, Mus musculus; outline: as §1
L1210 [7] = test: Inhibitory activity against murine L1210 cell growth at a concentration of 100 uM after 0h; format: functional, Mus musculus; outline: as §1
L1210 [8] = test: Inhibitory activity against murine L1210 cell growth at a concentration of 100 uM after 48 hr

Sequence of Multifunctional protein CAD (P27708 whole entry): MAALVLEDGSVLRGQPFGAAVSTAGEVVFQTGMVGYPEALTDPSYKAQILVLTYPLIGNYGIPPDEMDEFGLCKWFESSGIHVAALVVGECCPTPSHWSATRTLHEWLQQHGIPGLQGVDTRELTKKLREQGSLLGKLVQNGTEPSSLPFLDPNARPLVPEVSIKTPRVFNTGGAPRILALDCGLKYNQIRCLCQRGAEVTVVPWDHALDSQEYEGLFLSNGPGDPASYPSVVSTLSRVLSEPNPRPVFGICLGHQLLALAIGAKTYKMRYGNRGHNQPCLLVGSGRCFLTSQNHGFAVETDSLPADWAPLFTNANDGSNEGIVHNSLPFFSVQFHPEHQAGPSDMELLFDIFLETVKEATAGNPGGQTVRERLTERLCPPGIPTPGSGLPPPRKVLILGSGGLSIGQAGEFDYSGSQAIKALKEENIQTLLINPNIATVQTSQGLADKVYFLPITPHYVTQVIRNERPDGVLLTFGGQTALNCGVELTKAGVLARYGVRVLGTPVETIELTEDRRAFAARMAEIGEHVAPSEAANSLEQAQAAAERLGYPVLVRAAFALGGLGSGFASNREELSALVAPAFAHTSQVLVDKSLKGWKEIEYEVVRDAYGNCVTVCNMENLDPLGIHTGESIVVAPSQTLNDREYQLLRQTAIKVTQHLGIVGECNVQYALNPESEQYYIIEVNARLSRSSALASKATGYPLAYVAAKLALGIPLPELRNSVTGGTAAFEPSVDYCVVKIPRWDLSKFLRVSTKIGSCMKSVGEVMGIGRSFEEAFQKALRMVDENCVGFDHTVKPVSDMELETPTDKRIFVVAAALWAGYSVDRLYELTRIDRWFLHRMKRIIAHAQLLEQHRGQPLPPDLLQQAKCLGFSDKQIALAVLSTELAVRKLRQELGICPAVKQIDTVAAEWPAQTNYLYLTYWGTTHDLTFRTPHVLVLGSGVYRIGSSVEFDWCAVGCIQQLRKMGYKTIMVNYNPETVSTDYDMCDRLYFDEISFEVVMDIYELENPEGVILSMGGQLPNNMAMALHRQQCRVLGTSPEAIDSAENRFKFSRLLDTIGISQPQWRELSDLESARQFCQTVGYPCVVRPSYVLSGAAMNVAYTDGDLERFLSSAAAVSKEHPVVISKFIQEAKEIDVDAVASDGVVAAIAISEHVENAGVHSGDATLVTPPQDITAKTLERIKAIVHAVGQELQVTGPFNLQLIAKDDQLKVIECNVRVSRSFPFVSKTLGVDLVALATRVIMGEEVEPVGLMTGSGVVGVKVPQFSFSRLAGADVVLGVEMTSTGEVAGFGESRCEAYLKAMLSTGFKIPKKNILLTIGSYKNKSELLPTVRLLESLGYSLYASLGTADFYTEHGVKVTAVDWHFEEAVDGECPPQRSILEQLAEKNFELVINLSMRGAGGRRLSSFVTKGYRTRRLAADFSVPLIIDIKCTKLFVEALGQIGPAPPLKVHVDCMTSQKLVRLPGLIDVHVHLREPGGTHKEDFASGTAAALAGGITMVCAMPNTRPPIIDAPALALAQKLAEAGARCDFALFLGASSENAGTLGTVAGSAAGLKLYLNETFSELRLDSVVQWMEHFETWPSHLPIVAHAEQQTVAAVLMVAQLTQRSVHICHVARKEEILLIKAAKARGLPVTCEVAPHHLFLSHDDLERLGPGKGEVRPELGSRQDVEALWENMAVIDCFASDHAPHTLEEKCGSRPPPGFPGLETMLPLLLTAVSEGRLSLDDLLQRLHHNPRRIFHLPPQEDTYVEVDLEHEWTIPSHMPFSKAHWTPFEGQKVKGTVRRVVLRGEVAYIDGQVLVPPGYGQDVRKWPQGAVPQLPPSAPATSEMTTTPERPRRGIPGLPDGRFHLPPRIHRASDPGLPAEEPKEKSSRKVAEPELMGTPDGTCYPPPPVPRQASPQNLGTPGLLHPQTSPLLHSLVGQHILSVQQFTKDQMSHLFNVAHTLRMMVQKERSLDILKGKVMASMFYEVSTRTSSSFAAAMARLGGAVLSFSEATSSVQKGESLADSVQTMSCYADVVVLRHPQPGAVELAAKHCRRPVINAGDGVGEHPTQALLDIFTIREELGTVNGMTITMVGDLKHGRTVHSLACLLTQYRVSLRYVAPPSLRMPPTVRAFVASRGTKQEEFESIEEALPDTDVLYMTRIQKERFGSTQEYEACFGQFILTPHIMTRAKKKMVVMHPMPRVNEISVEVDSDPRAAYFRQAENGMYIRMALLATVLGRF

## CCOC(=O)C(CB(O)O)NC(N)=O (stereo not drawn)
[1]
  Ki: 5.07 µM
L1210 [2]
  Uptake at 210 µM: 0.09%

## NC(=O)BCCNC(CC(=O)O)C(=O)O (stereo not drawn) [BOROCARBAMYLETHYL ASPARTATE]
L1210 [3]
  Cell survival: 80
L1210 [4]
  Cell survival: 66
L1210 [5]
  Cell survival: 114

## O=C(O)C[C@H](NC(=O)CP(=O)(O)O)C(=O)O [PALA]
L1210 [6]
  Cell survival: 28
L1210 [7]
  Cell survival: 96
L1210 [8]
  Cell survival: 22
